Results published in ChEMBL document CHEMBL2046390, “Carnosine analogues containing NO-donor substructures: synthesis, physico-chemical characterization and preliminary pharmacological profile” (Eur J Med Chem, 2012).
Active and inactive are the calls of the source. The rule behind the calls is not given here.

Tests used:
[1] = Half life in human serum at 0.5 mM by RP-HPLC analysis; type: ADME, cell-free
Method in brief: (§1)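 A 10 mM aqueous stock was added to human serum preheated to 37 °C, giving 0.5 mM final, then incubated at 37 ± 0.5 °C. Aliquots were deproteinized with acetonitrile/0.1% TFA, centrifuged, filtered and analysed by RP-HPLC on C18 with diode-array detection, using methanol/20 mM sodium acetate pH 4.5–5 mM SDS mobile phase.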

Thoracic aorta [2] = test: Vasodilator activity in Wistar rat endothelium-denuded thoracic aorta assessed as inhibition of L-phenylephrine-induced contraction; type: functional, tissue-based
Method in brief: (§2)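 Rat aortic strips equilibrated 90 min, then contracted with 1 μM L-phenylephrine. Cumulative concentration-response curves were run at the plateau, with isometric recording. EC50 is the concentration giving 50% relaxation, mean of at least 5 determinations. ODQ 1 μM was added 5 min before contraction in a separate series.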

Serum = test: Metabolic stability of the compound in human serum at 0.5 mM after 3 hrs by RP-HPLC analysis; type: ADME, cell-free; conditions: 500 µM; method in brief: as §1
[3] = Antioxidant activity assessed as (E)-4-hydroxy-trans-2,3-nonenal scavenging activity in phosphate buffer at pH 7.4 at 1 mM after 24 hrs by reverse-phase HPLC analysis relative to control; type: functional
Method in brief: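 HNE 50 μM incubated with compound 1 mM in 1 mM phosphate buffer pH 7.4 at 37 °C for up to 24 h. Remaining HNE measured directly by reverse-phase HPLC. Scavenging % = 100 − (HNE left with scavenger / HNE left in control × 100).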

Thoracic aorta [4] = test: Vasodilator activity in Wistar rat endothelium-denuded thoracic aorta assessed as inhibition of L-phenylephrine-induced contraction in presence of ODQ; type: functional, tissue-based; method in brief: as §2
[5] = Antioxidant activity against CuSO4-induced LDL oxidation measured per mg of LDL product assessed as propagation rate of the oxidation at 100 uM by spectrophotometric analysis; type: functional
Method in brief: (§3)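 Human LDL isolated by ultracentrifugation (density 1.019-1.063 g/mL), EDTA removed by desalting, diluted in 10 mM phosphate buffer pH 7.4 to 50 μg protein/mL; compound 100 μM final. Oxidation started with 2.5 μM CuSO4 at 37 °C; conjugated dienes followed at 234 nm. Lag phase versus control; propagation rate from ΔA234 over time using ε234 = 29500 M-1 cm-1.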

[6] = Antioxidant activity against CuSO4-induced LDL oxidation assessed as delta-lag time at 100 uM by spectrophotometric analysis; type: functional; method in brief: as §3
[7] = Lipophilicity, log D of the compound at pH 7.4 by shake-flask method; type: physicochemical; conditions: buffer
Method in brief: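 Shake-flask partition between n-octanol and phosphate buffer pH 7.4 (ionic strength 0.15 M KCl), phases presaturated 4 h. Compound about 0.1 mM in the aqueous phase; shaken about 20 min, centrifuged, aqueous concentration read by UV at 230 nm. At least 6 determinations per compound.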

Rattus norvegicus [8] = test: Reduction of ischemia-reperfusion-induced TNFalpha level increase in Wistar rat serum at 500 mg/kg, iv by ELISA; type: functional, organism-based; set-up: dose 500 mg/kg
Method in brief: (§4)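 Male Wistar rats, 210–230 g, anaesthetised with Zoletil and kept at 37 °C, underwent 30 min carotid occlusion then 24 h reperfusion; n = 5 per group. Compounds in 5% DMSO given i.v. at reperfusion onset and again after 6 h. Infarct volume from 2-mm coronal brain slices stained with 2% TTC, 37 °C, 30 min. Serum TNF-α by ELISA (pg/mL); means ± SEM.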

Rattus norvegicus [9] = test: Protection against hypoxia-induced brain damage in Wistar rat ischemia-reperfusion injury model assessed as reduction of cerebral infarct volume at 500 mg/kg, iv administered at beginning of reperfusion and again after 6 hrs measured 24 hrs after reperfusion; type: functional, organism-based; set-up: dose 500 mg/kg; method in brief: as §4
Thoracic aorta [10] = test: Vasodilator activity in Wistar rat endothelium-denuded thoracic aorta assessed as inhibition of L-phenylephrine-induced contraction at 1 mM; type: functional; method in brief: as §2
[11] = Binding affinity to Cu2+ assessed as formation of compound-cu2+ complex formation by pH-metric technique; type: physicochemical
Method in brief: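 Compound and CuCl2, equimolar at 1 mM in water, acidified to pH 1.8 with 0.5 N HCl, then titrated with 0.5 N KOH to pH 12.2. Run under nitrogen at 25.0 ± 0.1 °C, ionic strength 0.15 M KCl, at least three titrations. Formation constants fitted from pH-metric data.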

Rattus norvegicus [12] = test: Reduction of ischemia-reperfusion-induced TNFalpha level increase in Wistar rat serum at 1 g/kg, iv by ELISA; type: functional, organism-based; method in brief: as §4
Rattus norvegicus [13] = test: Protection against hypoxia-induced brain damage in Wistar rat ischemia-reperfusion injury model assessed as reduction of cerebral infarct volume at 1 g/kg, iv administered at beginning of reperfusion and again after 6 hrs measured 24 hrs after reperfusion; type: functional, organism-based; method in brief: as §4

Row | Structure (SMILES) | half-life at 500 µM [1] [min] | EC50 (Thoracic aorta [2]) [µM] | Stability (Serum) | logD [7] | Activity [11] | Activity (Thoracic aorta [2]) | Activity [3] [%] | Activity (Thoracic aorta [4]) | Activity [5] [nmol/min] | TIME [6] [h] | Activity (Rattus norvegicus [8]) | Activity (Rattus norvegicus [9]) | inhibition at 1000 µM (Thoracic aorta [10]) [%] | Activity (Rattus norvegicus [12]) | Activity (Rattus norvegicus [13])
1 | NCCC(=O)N[C@@H](Cc1cnc[nH]1)C(=O)O [CARNOSINE] | 5 |  |  |  |  |  |  |  |  |  |  |  |  |  | 
2 | CCCNC(=O)[C@H](Cc1c[nH]cn1)NC(=O)CCN |  |  | Stable |  |  |  |  |  |  |  | inactive | Active |  |  | 
3 | NCCC(=O)N[C@@H](Cc1c[nH]cn1)C(=O)NC[C@@H](CO[N+](=O)[O-])O[N+](=O)[O-] |  | 169 | Stable | -2.33 | Active | Dose-dependent effect | 67.2 | inactive | 5.8 | 1.25 |  |  |  |  | 
4 | NCCC(=O)N[C@@H](Cc1c[nH]cn1)C(=O)O |  |  |  |  |  | Dose-dependent effect |  |  |  |  |  |  |  | inactive | Active
5 | NCCC(=O)N[C@@H](Cc1c[nH]cn1)C(=O)NC[C@H](CO[N+](=O)[O-])O[N+](=O)[O-] |  | 70 | Stable | -2.19 | Active | Dose-dependent effect | 77.6 | inactive | 5.8 | 1.47 | Active | Active |  |  | 

Further lines, with some results ahead:

Row | half-life at 500 µM [1] [min] | EC50 (Thoracic aorta [2]) [µM] | Stability (Serum) | logD [7] | Activity [11] | Structure (SMILES) | Activity (Thoracic aorta [2]) | Activity [3] [%] | Activity (Thoracic aorta [4]) | Activity [5] [nmol/min] | TIME [6] [h] | Activity (Rattus norvegicus [8]) | Activity (Rattus norvegicus [9]) | inhibition at 1000 µM (Thoracic aorta [10]) [%] | Activity (Rattus norvegicus [12]) | Activity (Rattus norvegicus [13])
6 |  | 3 | Stable | -1.01 |  | NCCC(=O)N[C@@H](Cc1c[nH]cn1)C(=O)NCc1ccc(OCCCO[N+](=O)[O-])cc1 | Dose-dependent effect | 74.3 | inactive | 6.3 | 1.17 |  |  |  |  | 
7 |  |  | Stable | -1.15 |  | CCCOc1ccc(CNC(=O)[C@H](Cc2c[nH]cn2)NC(=O)CCN)cc1 |  | 73.3 |  | 9.5 | 1.07 |  |  |  |  | 
8 |  |  | Stable | -2.43 | Active | NCCC(=O)N[C@@H](Cc1c[nH]cn1)C(=O)NCCCO[N+](=O)[O-] | Dose-dependent effect | 75.4 | inactive | 3.9 | 1.5 |  |  | 46 |  | 
